Source: ChEMBL document CHEMBL4513216, “Probing the Open Global Health Chemical Diversity Library for Multistage-Active Starting Points for Next-Generation Antimalarials” (ACS Infect Dis, 2020)

Assay: Toxicity liver stage against HepG2, at 10uM
Format: cell-based
Parameters: test concentration 10 uM, cell line HepG2-A16-CD81EGFP
Details: human, HepG2-A16-CD81EGFP cells; read-out: INHIBITION
Summary of the method: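 Uninfected HepG2-A16-CD81EGFP cells, 3 × 10^3 per well, 1536-well, plated on prespotted compound at 10 μM final, parasite-free screening media added to match infected plates; puromycin 10 μM positive, DMSO 0.5% negative; run in parallel with 48 h PbLuc assay at 37 °C, 5% CO2; viability by CellTiter-Glo luminescence, normalized to controls.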

| SMILES | cytotoxicity at 10 µM |
| --- | --- |
| COc1cc2[nH]c(=O)c(CN3CCC[C@H]3CO)cc2c(OC)c1OC | -10.7% |
| COc1ccc2c(ccn2CCC(=O)Nc2n[nH]c(CC(C)C)n2)c1 | 8.29% |
| CCC(Oc1ccc(N(C)S(C)(=O)=O)cc1)C(N)=O (configuration not stated) | -4.18% |
| COc1ccc(F)c(CN2CCCC(O)(CNCc3ccoc3)C2=O)c1 (configuration not stated) | 10.9% |
| CC(C)(C)c1cc(C(=O)NCCN2CCCS2(=O)=O)[nH]n1 | -8.16% |
| O=C(C1CCOC1)N1C[C@H]2CN(Cc3ccncc3)C(=O)[C@H]2C1 (some centres not stated) | -105% |
| CC(C)[C@@H]1CN(CCOc2ccccc2)C[C@H]1NS(=O)(=O)N(C)C | -43% |
| Cc1ccc2c(n1)N(CC1CC1)CCN(Cc1cnn(C)c1)C2 | -2.91% |
| CNC(=O)c1cn[nH]c1C1(C)CCCN(Cc2ccccc2OC)C1 (configuration not stated) | 0.353% |
| COCCN1CCCC(O)(CN2CCN(Cc3ccncc3)CC2)C1=O (configuration not stated) | -8.24% |
| CCO[C@H]1C[C@@H](O)C12CCN(C(=O)CC(F)(F)F)CC2 | -6.36% |
| CS(=O)(=O)N1C[C@H]2CC[C@@H](C1)N(C(=O)CCc1ccsc1)C2 | 14.3% |
| Cc1ncsc1C(=O)OCC1CCN(c2ccccc2)C1 (configuration not stated) | 27.5% |
| CCc1nc2n(n1)CC(NCC1=Cc3ccc(OC)cc3OC1)CC2 (configuration not stated) | 4.02% |
| CCCn1nc2c(cc1=O)CN(CCCN1CCCC1=O)CC2 | -6.49% |
| CCOc1nnc(CN(CC)CC(=O)Nc2c(F)cccc2F)s1 | -2.62% |
| O=C([C@H]1CCCO1)N1CCc2ncnc(NC3CC3)c2CC1 | -12.6% |
| Cc1n[nH]c(=O)c(C(=O)N2CCN(CCc3cccs3)CC2)c1C | -6.22% |
| O=C(CN1CCc2ccccc2C1)NCc1cc2n(n1)CCCNC2 | 2.22% |
| COCCCN(C)[C@@H]1c2ccccc2C2(CCNCC2)[C@H]1O | 1.73% |
| CC/N=c1\nc(NCC)nc2n1C(O)(Nc1cccc(C)c1C)CS2 (configuration not stated) | 11.5% |

| SMILES | cytotoxicity at 10 µM |
| --- | --- |
| NC(=O)c1cccc(CC2CCN(C(=O)CO)C2)c1 (configuration not stated) | -23.7% |
| CN1C(=O)C(C)(C)COc2ccc(NS(=O)(=O)Cc3ccccc3)cc21 | 8.2% |
| O=C(NCCCN1CCOCC1)C1CCCN(Cc2ccco2)C1 (configuration not stated) | -0.911% |
| CC(C)(C)n1cc(C(=O)O)c(-c2ccc(F)cc2F)n1 | 6.92% |
| Cn1cnnc1C1CCCN(C(=O)c2n[nH]c3ccccc23)C1 (configuration not stated) | 0.914% |
| CNCc1cn(C2CCN(CCC(C)c3ccccc3)CC2)nn1 (configuration not stated) | 3.44% |
| CCn1cnnc1CNC(=O)NC(C)c1cccs1 (configuration not stated) | -4.92% |
| CC(C)N1CCO[C@H]2CN(C(=O)c3ccncc3)C[C@H]21 | -74.3% |
| Cc1nc(C2CCCCN2C(=O)c2ccccc2)ncc1C(=O)N(C)C (configuration not stated) | 1.9% |
| CNCCCNc1nc(C2CCCC2)nc2c1cnn2C | 6.63% |
| Cc1ccc(OCC2CCCN(Cc3ccc(CO)o3)C2)cc1 (configuration not stated) | 5.66% |
| CCc1nccn1C1CCCN(C(=O)Cc2cn3ccsc3n2)C1 (configuration not stated) | -23% |
| Cn1cc(CC2CCN(C(=O)NCCCc3ccc(O)cc3)C2)cn1 (configuration not stated) | 0.557% |
| O=C(NCc1csc(Br)c1)Nc1cn[nH]c1 | 2.1% |
| COCc1ccccc1C(=O)N1CCCC1Cn1nc(C)cc1C (configuration not stated) | -3.98% |
| CCN(CC)S(=O)(=O)c1csc(C(=O)N2CCC(C(N)=O)CC2)c1 | -43.9% |
| CSc1nccc(N2CCC3(CCCN(CCc4ccccc4)C3)C2)n1 (configuration not stated) | 16.2% |
| CN(Cc1ccccc1O)C(=O)NC1CCCN(c2ncccn2)C1 (configuration not stated) | -0.421% |
| O=C(c1ccco1)N1CC(S(=O)(=O)c2ccc(Cl)cc2)C1 | -2.02% |
| Cc1cnn(CCNCc2ccc(F)cc2Cl)c1 | -5.16% |
| FC(F)(F)c1cccnc1N1CCC(OC2CCOCC2)CC1 | -8.44% |

| SMILES | cytotoxicity at 10 µM |
| --- | --- |
| Cc1cnn(-c2cccc(N3CCCC3)n2)c1 | -6.26% |
| COc1ccccc1CCN1CCCC(CN(C)Cc2c[nH]c(C)n2)C1 (configuration not stated) | 6.74% |
| NC(=O)c1nc(CC(=O)Nc2cccc(C(F)(F)F)c2)no1 | 0.493% |
| Cc1cc(NC(=O)N2CCCC2CN2CCOCC2)nn1C (configuration not stated) | 1.63% |
| CN1C[C@@H](C(=O)NC2CC2)[C@@]2(COc3ccc(F)cc3C2=O)C1 | -26.5% |
| O=C1CC(N(C(=O)c2ccc(F)c(C(F)(F)F)c2)C2CC2)C(=O)N1 (configuration not stated) | -10.5% |
| CC(C)C1=NOC(c2nc(Cc3ccccc3)no2)C1 (configuration not stated) | -3.94% |
| Cc1occc1C(=O)N1CCCN(Cc2ncc(Cl)n2C)CC1 | -1.25% |
| Cc1cccc(CNC2CCCc3c2cnn3C)c1 (configuration not stated) | -8.77% |
| NC(=O)C(NC1CCN(CC2CCCCC2)CC1)c1ccc(F)cc1 (configuration not stated) | -5.14% |
| COc1ccc(-c2nc(CNC3CCc4nc(C)nn4C3)no2)cc1 (configuration not stated) | -3.42% |
| CC(C)Cc1cc(C(=O)N2CCC(Cc3cnn(C)c3)C2)cc(O)n1 (configuration not stated) | -2.1% |
| COC(=O)c1ccc(S(=O)(=O)NCC(C)(O)c2cccs2)cc1 (configuration not stated) | -6.87% |
| N#CC1COCCN1C(=O)c1cccc2cc[nH]c12 (configuration not stated) | 7.1% |
| Fc1ccc2[nH]c(C3CCCN3CCc3ccccn3)nc2c1 (configuration not stated) | -9.7% |
| Cn1cnnc1S(=O)(=O)C1CCN(C(=O)c2ccco2)CC1 | -2.28% |
| O=C(c1ccccn1)N1CCc2ncnc(-c3ccncc3)c2CC1 | -1.82% |
| O=C(CC1CCCC1)Nc1ccc(-n2cc(Br)cn2)nc1 | -51.2% |
| COCCCNc1c(-c2ccc(Cl)cc2)c(=O)c1=O | 39.2% |
| Cc1ccc(C(=O)N2C[C@H]3CN(Cc4csc(C)n4)C[C@H]3C2)cn1 | -143% |
| CC(C)c1nnc2n1CCN(Cc1nc(-c3ccoc3)no1)C2 | -3.69% |

| SMILES | cytotoxicity at 10 µM |
| --- | --- |
| CN(C(=O)Cc1ccc2c(c1)OCCO2)C1CCCCC1 | 2.89% |
| COCC(=O)N1CCCC1(C)c1nc(C)cc(O)n1 (configuration not stated) | -28.5% |
| O=C(c1ccncc1)N1CCOC2(COCCN(c3cccnc3)C2)C1 (configuration not stated) | 6.25% |
| CNc1ncccc1C(=O)N1CCN(Cc2ccc(C)cc2)C(=O)C1C (configuration not stated) | 5.67% |
| CCC(NC(=O)C1CCN(S(C)(=O)=O)CC1)c1ccc(C)cc1 (configuration not stated) | -5.85% |
| Cc1cnc(C(=O)N[C@H]2CN(CCS(C)(=O)=O)C[C@@H]2C2CC2)cn1 | 17.6% |
| CC(=O)N(C)c1nc(Cn2nnnc2C(C)C)cs1 | -2.01% |
| CN(C)CCNc1cc(-c2ncccc2C(F)(F)F)c2cc[nH]c2n1 | 7.2% |
| CN1CC(NC(=O)CCOc2cccc(Cl)c2)CC1=O (configuration not stated) | -5.4% |
| Cc1cc(N2CCOCC2)ccc1NC(C)c1nc(C(C)(C)C)no1 (configuration not stated) | -12.7% |
| CN(Cc1ccsc1)C(=O)CN1CCOC(Cn2cccn2)C1 (configuration not stated) | -14.7% |
| COc1ccc2c(c1)NC(=O)C2OC(=O)CCc1ccc(F)cc1 (configuration not stated) | -4.71% |
| CCOCC1CN(Cc2ccoc2)Cc2cn(CC3CC3)nc21 (configuration not stated) | 12.1% |
| Cc1nc(C)c(CC(=O)N2CCC(c3ccn4nccc4n3)CC2)s1 | -0.743% |
| Cc1cnn(CC2CN(c3cnc4ccccc4n3)CCO2)c1 (configuration not stated) | 2.02% |
| CC(C)C(NC(=O)NCCNc1ccccn1)c1cccs1 (configuration not stated) | -8.13% |
| CN(Cc1ccccn1)C(=O)CNC(=O)N1CCc2ccccc2C1 | 2.8% |
| Cc1ocnc1C(=O)N1CC[C@@H](O)[C@@H](O)[C@H](N2CCC(F)(F)CC2)C1 | 4.86% |
| Cc1ccc(CN2CCn3c(C(=O)N(C)C)cnc3C2)s1 | 5.97% |
